DNA FID counter – fluorescent intercalator displacement, NS3 helicase counter-screen | DNA fluorescent intercalator displacement, fluorescence | inhibition, % at 7.9 µM | 290,000 tested, 0.17% active; in the data active = inhibition above about 37%;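 also: higher means more ethidium bromide displaced from hairpin DNA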
core dimer inh – HCV core protein dimerization inhibition; TR-FRET GST/Flag-core106 dimerization, 1536-well; inhibition, % at 5 µM; 300,000 tested, 0.33% active;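 active = inhibition above the mean of all tested compounds plus 3 SD, set per screening campaign, cut at about 45% in these data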
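Test system: GST/Flag-tagged HCV core106 proteins; Medium: KF-containing HEPES buffer, pH 7.45, DTT, CHAPS, BSA; Times: compound-protein-antibody incubation 4 h at 22.5 °C; Detection: TR-FRET 671 and 617 nm emission; Benchmarks: wells lacking GST-core106 and wells with excess unlabelled core106.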
VIM-2 inhibitor – blocks Pseudomonas aeruginosa VIM-2 metallo-beta-lactamase. purified VIM-2, nitrocefin hydrolysis, epi-absorbance fluorescence. inhibition, % at 5.6 µM. 290,000 tested, 0.89% active. AID 1527;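 active = inhibition above the mean of all tested compounds plus 3 SD, cutoff set per screening run, cut at about 7.5% in these data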;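 also: red hydrolysis product quenches plate fluorescence so inhibitors raise well fluorescence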
IMP-1 inh – blocks Pseudomonas aeruginosa IMP-1 metallo-beta-lactamase | purified IMP-1, nitrocefin hydrolysis, epi-absorbance fluorescence | inhibition, % at 5.6 µM | 290,000 tested, 0.45% active | AID 1556;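 active = inhibition above the mean plus 3 SD of all compounds in the same screening run, cut at about 4.5% in these data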
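system = purified recombinant IMP-1 beta-lactamase | amount = 0.2 nM IMP-1, as dispensed | medium = HEPES buffer pH 7.1 with ZnSO4 and Brij 35 | times = 25 °C, 15 min preincubation, 25 min reaction | detection = plate fluorescence quenching by hydrolysis product, ex 480/em 530 nm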
VIM-2 confirm – VIM-2 inhibition, confirmation assay; shares compounds with IMP-1 inh; purified VIM-2 enzyme, nitrocefin absorbance; inhibition, % at 5.6 µM; 200 tested, 73% active; AID 1860; in the data active = inhibition above about 8%
TEM-1 counter – blocks E. coli TEM-1 beta-lactamase, VIM-2 IMP-1 counter-screen; shares compounds with IMP-1 inh; nitrocefin absorbance inhibition; inhibition, % at 5.6 µM; 200 tested, 50% active; in the data active = inhibition above about 0.66%
Target sequence (P62593 whole entry, looked up): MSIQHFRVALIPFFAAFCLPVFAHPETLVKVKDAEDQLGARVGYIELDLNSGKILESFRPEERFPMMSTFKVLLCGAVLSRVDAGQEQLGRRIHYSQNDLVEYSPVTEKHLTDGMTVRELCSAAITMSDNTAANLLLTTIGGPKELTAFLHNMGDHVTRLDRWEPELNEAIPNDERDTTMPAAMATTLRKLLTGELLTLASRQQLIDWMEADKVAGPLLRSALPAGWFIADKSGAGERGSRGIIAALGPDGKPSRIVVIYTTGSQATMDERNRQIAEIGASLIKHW
IMP-1 confirm – confirmation of P. aeruginosa IMP-1 metallo-beta-lactamase inhibitors; 200 tested, 60% active; inhibition, % at 5.6 µM; purified IMP-1 enzyme, absorbance substrate hydrolysis; shares compounds with IMP-1 inh; in the data active = inhibition above about 4.9%
Of the large screens only hits and unclear results are named; the others gave an inactive call (follow-up assays come after a bar, where shown). Shown are actives, neighbours in structure and some others; about 1.6% of the full set was active somewhere.

Cc1cccc(C)c1NC(=O)COC(=O)c1c2c(nc3ccccc13)/C(=C\c1ccc3c(c1)OCO3)CCC2	VIM-2 inhibitor 20.0, IMP-1 inh 16.8 | VIM-2 confirm inactive | TEM-1 counter inactive | IMP-1 confirm inactive
O=C1CC(NCc2ccc3c(c2)OCO3)C(=O)N1CCc1ccccc1 (configuration not stated)	VIM-2 inhibitor 47.3, IMP-1 inh 42.0 | VIM-2 confirm inactive | TEM-1 counter inactive | IMP-1 confirm inactive
CCOc1ccc2nc(N(CCCN(C)C)C(=O)c3ccc(S(=O)(=O)N4CCCC4)cc3)sc2c1	none
C[n+]1cc(C(=O)N2CCCCC2)ccc1/C=C/c1c[nH]c2ccccc12	IMP-1 inh 4.9 | VIM-2 confirm 14 | TEM-1 counter 0.5 | IMP-1 confirm 5.6
Cc1c(NC(=O)c2cccnc2C(=O)O)cccc1C(=O)O	none
CS(=O)(=O)N(CC(=O)N1CCCC1)c1cc(C(F)(F)F)ccc1Cl	none
O=C(NCCCN1CCN(CCCNC(=O)c2cccc([N+](=O)[O-])c2)CC1)c1cccc([N+](=O)[O-])c1	none
COc1ccc2cc(C#N)c(NC(C)C)nc2c1	none
CC(C)(C)N(Cc1ccccc1)C(=O)CCc1ccccc1	none
CC(C(=O)Nc1ccc(C#N)cc1)N(C)CC(=O)Nc1ccccc1Br (configuration not stated)	none
Cc1ccc2nc3c(cc(C(=O)NCCCn4ccnc4)n3C)c(=O)n2c1	VIM-2 inhibitor 14.6, IMP-1 inh 8.4 | VIM-2 confirm inactive | TEM-1 counter inactive | IMP-1 confirm inactive
CCc1cc(=O)oc2cc(C)c(CN3CCCC3)c(O)c12	core dimer inh 85.6, VIM-2 inhibitor 15.5, IMP-1 inh 20.1 | VIM-2 confirm 17.6 | TEM-1 counter inactive | IMP-1 confirm 8.8
O=C(O)C1Sc2[nH]c(=O)sc2C2c3ccc(O)cc3OC(=O)C12 (configuration not stated)	VIM-2 inhibitor 7.9, IMP-1 inh 8.6 | VIM-2 confirm inactive | TEM-1 counter inactive | IMP-1 confirm inactive
CCCCCCn1c(=O)[nH]c2nc3cc(N)ccc3nc2c1=O	VIM-2 inhibitor 12, IMP-1 inh 16 | VIM-2 confirm 15 | TEM-1 counter 31 | IMP-1 confirm 13
CN(C)c1ccc(/C=C/C(=O)c2cc(Cl)ccc2O)cc1	VIM-2 inhibitor 15.0, IMP-1 inh 19.8 | VIM-2 confirm 24.3 | TEM-1 counter 34.5 | IMP-1 confirm 22.3
CC(C)n1cc(/C=N/Nc2ccc(Cl)c(C(=O)O)c2)c2ccccc21	VIM-2 inhibitor 10.2, IMP-1 inh 34.6 | VIM-2 confirm 8.0 | TEM-1 counter inactive | IMP-1 confirm 27.6
CC(=O)N(c1cccc(C)c1)C1SC(=O)N(c2ccccc2)C1=O (configuration not stated)	VIM-2 inhibitor 8.3, IMP-1 inh 12.0 | VIM-2 confirm 9.0 | TEM-1 counter inactive | IMP-1 confirm 17.8
CCOC(=O)NC(=O)/C(C#N)=C\Nc1sccc1C(=O)OC	VIM-2 inhibitor 7.7, IMP-1 inh 9.1 | VIM-2 confirm inactive | TEM-1 counter inactive | IMP-1 confirm inactive
CN1C(=O)/C(=C\c2ccc(N(C)C)cc2)OC1=S	VIM-2 inhibitor 8.0, IMP-1 inh 9.5 (no result: core dimer inh) | VIM-2 confirm 8.3 | TEM-1 counter 18.1 | IMP-1 confirm 6.1
CCN(CC)c1ccc(/C=C/C(=O)c2ccc(Br)cc2)cc1	VIM-2 inhibitor 14, IMP-1 inh 8.0 | VIM-2 confirm 33 | TEM-1 counter 48 | IMP-1 confirm 31
CCN(CC)C(=O)CSc1n[nH]c(=O)n1CCc1ccccc1	none
COc1cccc(/C=C2\Sc3ccc(C(=O)NCc4cccnc4)cc3N(C)C2=O)c1	none
N#Cc1ccc(-c2csc(-c3ccno3)n2)cc1	none
COc1ccc(/C(C)=N/NC(=O)c2nnn(-c3nonc3N)c2-c2ccccc2)cc1	VIM-2 inhibitor 11.6, IMP-1 inh 18.6 | VIM-2 confirm 14.9 | TEM-1 counter inactive | IMP-1 confirm 17.8
CC1CC(C)CN(C(=S)Nc2ccc(SC(F)F)cc2)C1 (configuration not stated)	none
CN1/C(=C\C=C2/C(=O)Oc3ccccc3C2=O)C(C)(C)c2ccccc21	VIM-2 inhibitor 9.6, IMP-1 inh 12.6 | VIM-2 confirm 30.6 | TEM-1 counter 45.1 | IMP-1 confirm 24.3
C/C(=N\Nc1ncnc2sc(C)c(C)c12)c1ccccn1	VIM-2 inhibitor 14, IMP-1 inh 13 | VIM-2 confirm 38 | TEM-1 counter 7.1 | IMP-1 confirm inactive
Cn1c2ccccc2c2cc(C(=O)NNS(=O)(=O)c3ccc(F)cc3)sc21	IMP-1 inh 5.0 | VIM-2 confirm inactive | TEM-1 counter inactive | IMP-1 confirm inactive
CC(=O)c1c(-c2ccccc2)c2cc(Cl)ccc2n(C)c1=O	none
O=C(CSc1nc2nc(-c3cccs3)cc(C(F)(F)F)c2c(=O)[nH]1)C(F)(F)F	VIM-2 inhibitor 21.6, IMP-1 inh 4.9 | VIM-2 confirm 26.4 | TEM-1 counter inactive | IMP-1 confirm inactive
CN(/N=C/c1ccc(N(C)C)cc1)C1=NS(=O)(=O)c2ccccc21	VIM-2 inhibitor 51.5, IMP-1 inh 24.2 | VIM-2 confirm 29.1 | TEM-1 counter 14.3 | IMP-1 confirm 23.7
O=S(=O)([N-]c1nc2ccccc2nc1-n1cc[n+](Cc2ccccc2)c1)c1ccc(Br)cc1	none
N#CC1=C(N)S[C@H](C(=O)C23CC4CC(CC(C4)C2)C3)[C@H]1c1ccncc1	VIM-2 inhibitor 21.6, IMP-1 inh 54.9 | VIM-2 confirm inactive | TEM-1 counter inactive | IMP-1 confirm 5.8
CCNc1nc(-c2cc(C)n(Cc3ccco3)c2C)cs1	none
COC(=O)CCN(c1ccccc1)S(=O)(=O)c1ccc(OC)cc1	none
CN1CCN(S(=O)(=O)c2ccc(-c3ccc(Cl)cc3)cc2)CC1	VIM-2 inhibitor 10.7, IMP-1 inh 42.0 | VIM-2 confirm inactive | TEM-1 counter inactive | IMP-1 confirm inactive
CCc1cc(=O)oc2cc(C)c(CN3CCCCC3)c(O)c12	VIM-2 inhibitor 13.4, IMP-1 inh 18.5 | VIM-2 confirm inactive | TEM-1 counter inactive | IMP-1 confirm inactive
COc1ccc(C(=O)c2ccc(OC)cc2O)c(O)c1	none
CC(NC(=O)c1cccs1)C(S)c1ccccc1 (configuration not stated)	VIM-2 inhibitor 41.1, IMP-1 inh 21.5 | VIM-2 confirm 46.6 | TEM-1 counter inactive | IMP-1 confirm 48.5
CCCCN(C)CCNC(=O)CN1C(=O)CSc2ccc(S(=O)(=O)N3CCCCC3)cc21	none
CC(c1ccccc1)N1C(=O)c2ccc(C(=O)Nc3ccc(Br)cc3C(=O)O)cc2C1=O (configuration not stated)	none
COc1cc(/C=C2\SC(=N)N(c3ccc4c(c3)OCO4)C2=O)cc(OC)c1O	none

Screening data: PubChem, The Scripps Research Institute Molecular Screening Center
